Experimental findings from ChEMBL document CHEMBL1135143, “Discovery and evaluation of N-(triazin-1,3,5-yl) phenylalanine derivatives as VLA-4 integrin antagonists” (Bioorg Med Chem Lett, 2002) are described below.

As usually defined, the IC50 is the point on the concentration scale where inhibition reaches its midpoint. Lower therefore signals greater potency.

The target of data set [1] is T1, Integrin alpha-4/beta-1 (Homo sapiens, UniProt P05556+P13612). As to the kind of experiment: Inhibition of VLA-4 from HL60 lysate in a protein-based ligand binding assay. An outline of the steps: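 Compounds titrated into two-domain VCAM-Fc-Ig solution, then added to VLA-4-coated wells; TBS, 1% BSA, 1 mM MnCl2, 0.1% Tween, 2 h room temperature. After washing, bound VCAM detected with peroxidase-coupled anti-human Fc.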
T1 sequence (P05556 whole entry): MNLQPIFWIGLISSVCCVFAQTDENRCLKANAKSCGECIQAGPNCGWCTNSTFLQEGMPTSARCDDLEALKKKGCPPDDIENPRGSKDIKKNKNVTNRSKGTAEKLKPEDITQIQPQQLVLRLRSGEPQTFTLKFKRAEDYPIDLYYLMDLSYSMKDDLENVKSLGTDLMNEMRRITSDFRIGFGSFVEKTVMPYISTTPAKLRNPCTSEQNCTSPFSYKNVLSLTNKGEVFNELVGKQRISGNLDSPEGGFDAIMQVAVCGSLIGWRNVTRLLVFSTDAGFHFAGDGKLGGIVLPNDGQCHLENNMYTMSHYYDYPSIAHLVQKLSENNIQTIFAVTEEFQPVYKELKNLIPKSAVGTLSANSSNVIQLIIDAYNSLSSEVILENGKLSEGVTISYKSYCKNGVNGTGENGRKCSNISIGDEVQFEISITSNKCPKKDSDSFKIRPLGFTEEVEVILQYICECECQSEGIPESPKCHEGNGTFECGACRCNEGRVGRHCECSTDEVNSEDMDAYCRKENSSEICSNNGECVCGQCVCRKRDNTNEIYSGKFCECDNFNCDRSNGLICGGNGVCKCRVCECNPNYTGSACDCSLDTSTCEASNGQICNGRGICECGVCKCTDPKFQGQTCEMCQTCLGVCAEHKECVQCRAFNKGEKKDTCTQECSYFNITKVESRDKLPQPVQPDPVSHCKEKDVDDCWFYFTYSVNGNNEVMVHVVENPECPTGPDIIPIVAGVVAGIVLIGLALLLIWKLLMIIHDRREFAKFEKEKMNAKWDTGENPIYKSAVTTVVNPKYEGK
T1 sequence (P13612 whole entry): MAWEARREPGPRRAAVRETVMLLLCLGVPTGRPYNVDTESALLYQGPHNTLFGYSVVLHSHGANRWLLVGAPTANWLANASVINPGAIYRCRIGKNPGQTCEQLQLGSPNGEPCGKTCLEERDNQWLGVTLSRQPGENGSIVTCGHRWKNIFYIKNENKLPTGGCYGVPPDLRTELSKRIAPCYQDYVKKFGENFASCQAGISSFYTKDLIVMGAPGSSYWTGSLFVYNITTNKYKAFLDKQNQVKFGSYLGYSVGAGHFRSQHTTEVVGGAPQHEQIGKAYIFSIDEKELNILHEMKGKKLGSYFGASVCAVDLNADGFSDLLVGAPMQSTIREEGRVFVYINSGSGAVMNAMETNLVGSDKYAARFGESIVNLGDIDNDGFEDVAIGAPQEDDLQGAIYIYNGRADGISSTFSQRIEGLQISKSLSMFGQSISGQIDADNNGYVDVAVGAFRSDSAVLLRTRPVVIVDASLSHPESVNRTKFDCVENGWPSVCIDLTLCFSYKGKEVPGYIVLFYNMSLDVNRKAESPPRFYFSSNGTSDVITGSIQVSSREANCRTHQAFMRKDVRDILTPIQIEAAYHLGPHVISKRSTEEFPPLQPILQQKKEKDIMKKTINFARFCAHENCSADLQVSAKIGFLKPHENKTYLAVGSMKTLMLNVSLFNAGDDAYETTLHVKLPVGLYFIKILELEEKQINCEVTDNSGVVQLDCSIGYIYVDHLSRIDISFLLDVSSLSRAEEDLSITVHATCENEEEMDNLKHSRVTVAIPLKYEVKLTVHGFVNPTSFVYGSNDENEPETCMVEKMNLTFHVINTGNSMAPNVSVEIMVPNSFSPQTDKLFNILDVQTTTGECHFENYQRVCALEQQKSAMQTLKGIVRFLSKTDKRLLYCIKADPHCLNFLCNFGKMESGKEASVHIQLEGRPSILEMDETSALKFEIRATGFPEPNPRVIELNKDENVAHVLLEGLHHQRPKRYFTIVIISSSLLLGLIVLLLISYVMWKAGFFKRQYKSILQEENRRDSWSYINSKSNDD

In data set [2] the target is T1, Integrin alpha-4/beta-1. The experiment in a line: Inhibition of VLA-4 expressed in Jurkat cell line, in a cell-based adhesion assay. An outline of the steps:
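VLA-4-expressing Jurkat cells incubated 30 min at 37 °C with test compound on plates carrying human two-domain VCAM-1-Fc captured by anti-human Fc; after washing, adherent cells stained with Rose Bengal.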

The nature of data set [3]: Compound was evaluated for rate of clearance by using IPRL (Isolated Perfused Rat Liver). It is filed as ADME.

Each structure is given as a SMILES string.

On to `COc1nc(N[C@@H](Cc2ccc(N(C)C(=O)c3c(Cl)cncc3Cl)cc2)C(=O)O)nc(OC)n1`, for which the IC50 at Integrin alpha-4/beta-1 [1] came to 5500 nM.
Turning to `COc1nc(N[C@@H](Cc2ccc(NC(=O)c3c(Cl)cncc3Cl)cc2)C(=O)O)nc(N2CCOCC2)n1`, the IC50 against Integrin alpha-4/beta-1 [2] turned out to be 510 nM; at Integrin alpha-4/beta-1 [1], 14 nM.
Take `COc1nc(N[C@@H](Cc2ccc(NC(=O)c3c(F)cccc3C(F)(F)F)cc2)C(=O)O)nc(OC)n1`: the IC50 against Integrin alpha-4/beta-1 [2] came out at 4600 nM; on Integrin alpha-4/beta-1 [1], 50 nM. The same compound showed a k el in data set [3] of 0.000167 s⁻¹.
The like results for `COc1nc(NCCO)nc(N[C@@H](Cc2ccc(NC(=O)c3c(Cl)cncc3Cl)cc2)C(=O)O)n1` were, in that order, 320 nM, 7 nM and 0.0005 s⁻¹.
On to `COc1nc(N[C@@H](Cc2ccc(NC(=O)c3c(Cl)cncc3Cl)cc2)C(=O)O)nc(N2CCC(C(=O)O)CC2)n1`, for which the IC50 at Integrin alpha-4/beta-1 [2] was found to be 240 nM; at Integrin alpha-4/beta-1 [1] it was 6 nM. This compound had a k el in data set [3] of 0.000583 s⁻¹.
The like results for `COc1nc(N[C@@H](Cc2ccc(NC(=O)c3c(Cl)cncc3Cl)cc2)C(=O)O)nc(Oc2ccccc2)n1` were, in that order, 320 nM, 30 nM and 0.000167 s⁻¹.
Regarding `CCCOc1nc(N[C@@H](Cc2ccc(NC(=O)c3c(Cl)cncc3Cl)cc2)C(=O)O)nc(OC)n1`, the values for the IC50 against Integrin alpha-4/beta-1 [2] and at Integrin alpha-4/beta-1 [1] were 300 nM and 45 nM, respectively. Besides, the k el in data set [3] is 0.000639 s⁻¹.
As for `O=C(Nc1ccc(C[C@H](Nc2ccc([N+](=O)[O-])cn2)C(=O)O)cc1)c1c(Cl)cncc1Cl`, the k el in data set [3] is 0.000278 s⁻¹.
Consider `CCN(CC)c1nc(N[C@@H](Cc2ccc(NC(=O)c3c(Cl)cncc3Cl)cc2)C(=O)O)nc(OC)n1`, for which the IC50 at Integrin alpha-4/beta-1 [2] was determined as 1620 nM; at Integrin alpha-4/beta-1 [1], 70 nM.
In the case of `CCCOc1nc(N[C@@H](Cc2ccc(NC(=O)c3c(Cl)cncc3Cl)cc2)C(=O)O)nc(OCCC)n1`, the IC50 against Integrin alpha-4/beta-1 [2] stood at 740 nM; on Integrin alpha-4/beta-1 [1] it was 50 nM. This compound also had a k el in data set [3] of 5.56e-05 s⁻¹.
Turning to `O=C(Nc1ccc(C[C@H](Nc2cc(Cl)ncn2)C(=O)O)cc1)c1c(Cl)cncc1Cl`, the k el in data set [3] was 0.000583 s⁻¹.
As for `COc1nc(N[C@@H](Cc2ccc(NC(=O)c3c(Cl)cncc3Cl)cc2)C(=O)O)nc(N(C)C)n1`, the IC50 against Integrin alpha-4/beta-1 [2] came out at 590 nM; at Integrin alpha-4/beta-1 [1], 16 nM. Besides, the k el in data set [3] is 0.000306 s⁻¹.
The like results for `O=C(Nc1ccc(C[C@H](NC(=O)c2c(Cl)cncc2Cl)C(=O)O)cc1)c1c(Cl)cncc1Cl` were, in that order, 0.5 nM, 0.9 nM and 0.00108 s⁻¹.
Take `CCCNc1nc(N[C@@H](Cc2ccc(NC(=O)c3c(Cl)cncc3Cl)cc2)C(=O)O)nc(OC)n1`: the half-inhibitory concentration (IC50) stood at 740 nM on Integrin alpha-4/beta-1 [2] and 25 nM on Integrin alpha-4/beta-1 [1]. Besides, the k el in data set [3] was 0.000667 s⁻¹.
The like results for `COc1nc(N[C@@H](Cc2ccc(NC(=O)c3c(Cl)cncc3Cl)cc2)C(=O)O)nc(N2CCNCC2)n1` were, in that order, 1000 nM, 25 nM and 0.000583 s⁻¹.
The like results for `COc1nc(N[C@@H](Cc2ccc(NC(=O)c3c(Cl)cccc3Cl)cc2)C(=O)O)nc(OC)n1` were, in that order, 4000 nM, 30 nM and 0.000194 s⁻¹.
For `COc1nc(N[C@@H](Cc2ccc(OCc3c(Cl)cccc3Cl)cc2)C(=O)O)nc(OC)n1`, in data set [3], the k el is 0.000611 s⁻¹. Moreover, the IC50 at Integrin alpha-4/beta-1 [1] was 1500 nM.
In the case of `COc1nc(N[C@@H](Cc2ccc(NC(=O)c3c(Cl)cncc3Cl)cc2)C(=O)O)nc(OC)n1`, the IC50 stood at 900 nM at Integrin alpha-4/beta-1 [2] and 8 nM at Integrin alpha-4/beta-1 [1]. The compound also had a k el in data set [3] of 0.000306 s⁻¹.
As for `CC(=O)N1CSC[C@@H]1C(=O)N[C@@H](Cc1ccc(NC(=O)c2c(Cl)cncc2Cl)cc1)C(=O)O`, the IC50 against Integrin alpha-4/beta-1 [2] stood at 0.5 nM; at Integrin alpha-4/beta-1 [1], 0.6 nM. In data set [3], the k el is 0.00103 s⁻¹.
